# Measurements gathered from unrelated publications.
# Protocols differ between the studies behind these lines.
# Target: Mitogen-activated protein kinase kinase kinase 5 (MAP3K5, Homo sapiens, UniProt Q99683)
# Sequence (Q99683 1-1374, as in one of the studies): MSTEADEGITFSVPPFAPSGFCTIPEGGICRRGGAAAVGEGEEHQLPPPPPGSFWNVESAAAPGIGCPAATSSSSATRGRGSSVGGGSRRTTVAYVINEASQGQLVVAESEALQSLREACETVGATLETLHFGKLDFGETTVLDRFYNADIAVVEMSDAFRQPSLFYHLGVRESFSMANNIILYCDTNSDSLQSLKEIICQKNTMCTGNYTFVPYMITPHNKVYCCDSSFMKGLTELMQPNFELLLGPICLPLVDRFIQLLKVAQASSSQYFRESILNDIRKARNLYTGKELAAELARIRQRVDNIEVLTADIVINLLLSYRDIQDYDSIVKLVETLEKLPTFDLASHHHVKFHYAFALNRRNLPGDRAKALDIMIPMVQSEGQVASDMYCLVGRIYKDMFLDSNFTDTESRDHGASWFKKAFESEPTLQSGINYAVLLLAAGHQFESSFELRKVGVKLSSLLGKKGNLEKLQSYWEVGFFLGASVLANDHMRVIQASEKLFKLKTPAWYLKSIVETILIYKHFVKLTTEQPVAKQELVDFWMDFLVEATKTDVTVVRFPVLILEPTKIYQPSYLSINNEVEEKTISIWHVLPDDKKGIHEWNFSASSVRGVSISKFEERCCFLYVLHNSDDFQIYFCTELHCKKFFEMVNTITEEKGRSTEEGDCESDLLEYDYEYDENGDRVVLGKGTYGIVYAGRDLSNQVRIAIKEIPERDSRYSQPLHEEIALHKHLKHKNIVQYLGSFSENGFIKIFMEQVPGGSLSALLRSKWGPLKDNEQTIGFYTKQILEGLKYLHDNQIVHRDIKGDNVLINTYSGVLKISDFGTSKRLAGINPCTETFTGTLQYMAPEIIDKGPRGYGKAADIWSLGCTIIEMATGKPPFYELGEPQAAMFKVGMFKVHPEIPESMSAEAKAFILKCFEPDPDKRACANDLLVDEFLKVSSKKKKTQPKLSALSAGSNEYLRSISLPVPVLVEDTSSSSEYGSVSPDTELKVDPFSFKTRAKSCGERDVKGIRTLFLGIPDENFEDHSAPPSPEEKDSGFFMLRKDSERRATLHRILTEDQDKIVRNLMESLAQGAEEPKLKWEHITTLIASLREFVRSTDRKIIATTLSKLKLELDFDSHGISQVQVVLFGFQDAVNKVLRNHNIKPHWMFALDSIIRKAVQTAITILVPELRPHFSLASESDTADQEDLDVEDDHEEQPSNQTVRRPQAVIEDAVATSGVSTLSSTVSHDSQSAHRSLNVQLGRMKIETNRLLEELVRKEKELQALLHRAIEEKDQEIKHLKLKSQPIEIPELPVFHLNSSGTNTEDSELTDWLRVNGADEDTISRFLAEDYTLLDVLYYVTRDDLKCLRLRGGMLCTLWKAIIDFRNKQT
SMILES,test,setting,endpoint,result
Cn1cc(-c2cc(F)cc(N3CCn4c(cc5c4CCCC5)C3=O)c2CO)cc(Nc2ccc(N3CCN(C4COC4)CC3)cn2)c1=O,"enzyme activity, inhibitor",0.1 µM,inhibition,2%
CC(C)(C)c1cc(C=C(C#N)C#N)cc(Br)c1O,"enzyme activity, inhibitor",0.5 µM,remaining activity,100%
Cc1nn(C)cc1-c1nc2c(N3CCN(Cc4ccc(Cl)cc4)CC3)c(Cl)cnc2[nH]1,"binding, competition with immobilised ligand",1 µM,remaining binding,100%
Cn1cc(-c2cccc(N3CCc4c(sc5c4CC(C)(C)C5)C3=O)c2CO)cc(Nc2ccncn2)c1=O,"enzyme activity, inhibitor",1 µM,inhibition,14%
COc1ncccc1-c1cnn2ccc(N3CCN(C(=O)OC(C)C)CC3)nc12,"binding, competition with immobilised ligand",1 µM,remaining binding,73%
Cn1cncc1[C@@](O)(COc1ccc(C#N)cc1-c1ccc(OC(F)(F)F)cc1)c1ccc(C#N)cc1,"cell-free assay, competition with immobilised ligand",1 µM,remaining binding,91%
O=c1[nH]c2ccccc2n1C1CCN(Cc2ccc(-c3[nH]c4cc5ncnc5cc4nc3-c3ccccc3)cc2)CC1,cell-free assay,0.5 µM,remaining signal,93.8%
N#CC1(c2ccccn2)CCN(Cc2cc(C(=O)O)c(=O)n3ccccc23)CC1,"cell-free assay, competition with immobilised ligand",1 µM,remaining binding,75%
COc1cc(Nc2ncc(F)c(Nc3ccc4c(n3)NC(=O)C(C)(C)O4)n2)cc(OC)c1OC,"binding, competition with immobilised ligand",10 µM,inhibition,0%
Nc1ncc(-c2nc(N3CCOCC3)nc(N3CCOCC3)n2)c(C(F)F)n1,"binding, competition with immobilised ligand",10 µM,remaining binding,92%
